Measurements from ChEMBL document CHEMBL3856229, “Hybrid Antibiotic Overcomes Resistance in P. aeruginosa by Enhancing Outer Membrane Penetration and Reducing Efflux” (J Med Chem, 2016).
Values after ≈ are worked out from the molar mass of the structure shown.

Legend:
Pseudomonas aeruginosa [1] = test: Antibacterial activity against multidrug-resistant/tobramycin-susceptible Pseudomonas aeruginosa isolate 86052; assay type: functional
Staphylococcus aureus [2] = test: Antibacterial activity against Staphylococcus aureus ATCC 29213 after 24 hrs by microtitre broth dilution method; assay type: functional; details: ATCC 29213, 24 h
Staphylococcus aureus [3] = test: Antibacterial activity against methicillin-resistant Staphylococcus aureus ATCC 33592 after 24 hrs by microtitre broth dilution method; assay type: functional; details: ATCC 33592, 24 h
[4] = system: Staphylococcus epidermidis; test: Antibacterial activity against methicillin-susceptible Staphylococcus epidermidis isolate CANWARD-2008 81388 after 24 hrs by microtitre broth dilution method; assay type: functional; details: isolate CANWARD-2008 81388, 24 h
[5] = system: Staphylococcus epidermidis; test: Antibacterial activity against methicillin-resistant Staphylococcus epidermidis isolate CAN-ICU 61589 after 24 hrs by microtitre broth dilution method; assay type: functional; details: isolate CAN-ICU 61589, 24 h
Enterococcus faecalis = test: Antibacterial activity against Enterococcus faecalis ATCC 29212 after 24 hrs by microtitre broth dilution method; assay type: functional; details: ATCC 29212, 24 h
Enterococcus faecium = test: Antibacterial activity against Enterococcus faecium ATCC 27270 after 24 hrs by microtitre broth dilution method; assay type: functional; details: ATCC 27270, 24 h
Streptococcus pneumoniae = test: Antibacterial activity against Streptococcus pneumoniae ATCC 49619 after 24 hrs by microtitre broth dilution method; assay type: functional; details: ATCC 49619, 24 h
Escherichia coli [6] = test: Antibacterial activity against gentamicin-resistant Escherichia coli isolate CAN-ICU 61714 after 24 hrs by microtitre broth dilution method; assay type: functional; details: isolate CAN-ICU 61714, 24 h
Escherichia coli [7] = test: Antibacterial activity against amikacin-resistant Escherichia coli isolate CAN-ICU 63074 after 24 hrs by microtitre broth dilution method; assay type: functional; details: isolate CAN-ICU 63074, 24 h
Escherichia coli [8] = test: Antibacterial activity against gentamicin/tobramycin/ciprofloxacin-resistant Escherichia coli isolate CANWARD-2011 97615 harboring AAC3-2A after 24 hrs by microtitre broth dilution method; assay type: functional; details: isolate CANWARD-2011 97615, 24 h
Pseudomonas aeruginosa [9] = test: Antibacterial activity against Pseudomonas aeruginosa ATCC 27853 after 24 hrs by microtitre broth dilution method; assay type: functional; details: ATCC 27853, 24 h
Pseudomonas aeruginosa [10] = test: Antibacterial activity against gentamicin-resistant Pseudomonas aeruginosa isolate CAN-ICU 62308 after 24 hrs by microtitre broth dilution method; assay type: functional; details: isolate CAN-ICU 62308, 24 h
Pseudomonas aeruginosa [11] = test: Antibacterial activity against gentamicin/tobramycin-resistant Pseudomonas aeruginosa isolate CANWARD-2011 96846 after 24 hrs by microtitre broth dilution method; assay type: functional; details: isolate CANWARD-2011 96846, 24 h
[12] = system: Stenotrophomonas maltophilia; test: Antibacterial activity against Stenotrophomonas maltophilia isolate CAN-ICU 62584 after 24 hrs by microtitre broth dilution method; assay type: functional; details: isolate CAN-ICU 62584, 24 h
Acinetobacter baumannii = test: Antibacterial activity against Acinetobacter baumannii isolate CAN-ICU 63169 after 24 hrs by microtitre broth dilution method; assay type: functional; details: isolate CAN-ICU 63169, 24 h
Klebsiella pneumoniae = test: Antibacterial activity against Klebsiella pneumoniae ATCC 13883 after 24 hrs by microtitre broth dilution method; assay type: functional; details: ATCC 13883, 24 h
Pseudomonas aeruginosa [13] = test: Antibacterial activity against multidrug/extremely drug-resistant/colistin-susceptible Pseudomonas aeruginosa isolate 100036; assay type: functional
Pseudomonas aeruginosa [14] = test: Antibacterial activity against multidrug/extremely drug-resistant/colistin-susceptible Pseudomonas aeruginosa isolate 101885; assay type: functional
Pseudomonas aeruginosa [15] = test: Antibacterial activity against multidrug/extremely drug-resistant/colistin-susceptible Pseudomonas aeruginosa isolate 259-96918; assay type: functional
Pseudomonas aeruginosa [16] = test: Antibacterial activity against multidrug/extremely drug-resistant/colistin-susceptible Pseudomonas aeruginosa isolate 260-97103; assay type: functional
Pseudomonas aeruginosa [17] = test: Antibacterial activity against multidrug/extremely drug-resistant/colistin-susceptible Pseudomonas aeruginosa isolate 262-101856; assay type: functional
Pseudomonas aeruginosa [18] = test: Antibacterial activity against multidrug/extremely drug-resistant/colistin-susceptible Pseudomonas aeruginosa isolate 264-104354; assay type: functional
Pseudomonas aeruginosa [19] = test: Antibacterial activity against pandrug-resistant Pseudomonas aeruginosa isolate 91433; assay type: functional
Pseudomonas aeruginosa [20] = test: Antibacterial activity against pandrug-resistant Pseudomonas aeruginosa isolate 101243; assay type: functional
Pseudomonas aeruginosa [21] = test: Antibacterial activity against Pseudomonas aeruginosa PAO1; assay type: functional
Pseudomonas aeruginosa [22] = test: Antibacterial activity against multidrug-resistant/tobramycin-susceptible Pseudomonas aeruginosa isolate 86053; assay type: functional
Pseudomonas aeruginosa [23] = test: Antibacterial activity against multidrug-resistant/tobramycin-susceptible Pseudomonas aeruginosa isolate 86067; assay type: functional
Pseudomonas aeruginosa [24] = test: Antibacterial activity against multidrug-resistant/tobramycin-susceptible Pseudomonas aeruginosa isolate 86079; assay type: functional
Pseudomonas aeruginosa [25] = test: Antibacterial activity against multidrug-resistant/tobramycin-susceptible Pseudomonas aeruginosa isolate 86141; assay type: functional
Pseudomonas aeruginosa [26] = test: Antibacterial activity against multidrug-resistant/tobramycin-susceptible Pseudomonas aeruginosa isolate 92014; assay type: functional
Pseudomonas aeruginosa [27] = test: Antibacterial activity against multidrug-resistant/tobramycin-susceptible Pseudomonas aeruginosa isolate 108590; assay type: functional
Pseudomonas aeruginosa [28] = test: Antibacterial activity against multidrug-resistant/tobramycin-susceptible Pseudomonas aeruginosa isolate 79199; assay type: functional
Pseudomonas aeruginosa [29] = test: Antibacterial activity against multidrug-resistant/tobramycin-susceptible Pseudomonas aeruginosa isolate 80621; assay type: functional
Pseudomonas aeruginosa [30] = test: Antibacterial activity against multidrug-resistant/tobramycin-susceptible Pseudomonas aeruginosa isolate 83182; assay type: functional
Pseudomonas aeruginosa [31] = test: Antibacterial activity against multidrug-resistant/tobramycin-susceptible Pseudomonas aeruginosa isolate 84745; assay type: functional
Pseudomonas aeruginosa [32] = test: Antibacterial activity against multidrug-resistant/tobramycin-susceptible Pseudomonas aeruginosa isolate 85322; assay type: functional
Escherichia coli [33] = test: Antibacterial activity against Escherichia coli ATCC 25922 after 24 hrs by microtitre broth dilution method; assay type: functional; details: ATCC 25922, 24 h
Pseudomonas aeruginosa [34] = test: Antibacterial activity against extremely drug-resistant Pseudomonas aeruginosa isolate 104354 infected in Galleria mellonella assessed as larvae survival at 50 mg/kg administered as single dose measured after 24 hrs (reference value: 27 %); assay type: functional; details: isolate 104354, 24 h
In short: (§1)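 Galleria mellonella larvae were infected with 10^6 CFU of XDR P. aeruginosa #104354, resistant to all antipseudomonal classes except colistin. A single injected drug dose was given 2 h post-infection: 50 mg/kg with survival read at 24 h, or 75 mg/kg with survival read at 96 h. Controls were infected untreated larvae and PBS-injected larvae. Two independent experiments of 15 larvae each (n = 30).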

Pseudomonas aeruginosa [35] = test: Antibacterial activity against extremely drug-resistant Pseudomonas aeruginosa isolate 104354 infected in Galleria mellonella assessed as larvae survival at 75 mg/kg administered as single dose measured after 96 hrs; assay type: functional; details: isolate 104354, 96 h; in short: as §1
Pseudomonas aeruginosa [36] = test: Induction of cytoplasmic membrane depolarization in Pseudomonas aeruginosa PAO1 by DiSC3(5) dye based fluorescence assay; assay type: functional
[37] = Inhibition of circular DNA translation in Escherichia coli S30 extract after 60 mins by luciferase reporter gene assay
In short: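 Translation was run in an E. coli S30 extract with a luciferase read-out. Luminescence is expressed as a percentage of the no-antibiotic control, taken as 100%.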

Pseudomonas aeruginosa [38] = test: Ratio of MIC for Pseudomonas aeruginosa PAO1 after 25 serial passages to MIC for Pseudomonas aeruginosa PAO1 prior to 25 serial passages; assay type: functional
In short: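 P. aeruginosa PAO1 exposed to sub-inhibitory (0.5 x MIC) drug over successive subcultures as a resistance-selection procedure. MIC compared after versus before passaging.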

For `NC[C@H]1O[C@H](O[C@H]2[C@H](O)[C@@H](O[C@H]3O[C@H](CO)[C@@H](O)[C@H](N)[C@H]3O)[C@H](N)C[C@@H]2N)[C@H](N)C[C@@H]1O` [TOBRAMYCIN], the MIC (Pseudomonas aeruginosa [1]) was 1 µg/mL (≈ 2.14 µM), the MIC (Staphylococcus aureus [2]) was no more than 0.25 µg/mL and the MIC (Staphylococcus aureus [3]) was no more than 0.25 µg/mL. The MIC [4] was no more than 0.25 µg/mL, the MIC [5] was 1 µg/mL (≈ 2.14 µM) and the MIC (Enterococcus faecalis) was 8 µg/mL (≈ 17.1 µM). The MIC (Enterococcus faecium) was 8 µg/mL (≈ 17.1 µM), the MIC (Streptococcus pneumoniae) was 2 µg/mL (≈ 4.28 µM) and the MIC (Escherichia coli [6]) was 8 µg/mL (≈ 17.1 µM). The MIC (Escherichia coli [7]) was 8 µg/mL (≈ 17.1 µM), the MIC (Escherichia coli [8]) was 128 µg/mL (≈ 274 µM) and the MIC (Pseudomonas aeruginosa [9]) was 0.5 µg/mL (≈ 1.07 µM). For the same compound, the MIC (Pseudomonas aeruginosa [10]) was 16 µg/mL (≈ 34.2 µM), the MIC (Pseudomonas aeruginosa [11]) was 256 µg/mL (≈ 548 µM) and the MIC [12] was greater than 512 µg/mL. For the same compound, the MIC (Acinetobacter baumannii) was 32 µg/mL (≈ 68.4 µM), the MIC (Klebsiella pneumoniae) was no more than 0.25 µg/mL and the MIC (Pseudomonas aeruginosa [13]) was 64 µg/mL (≈ 137 µM). For the same compound, the MIC (Pseudomonas aeruginosa [14]) was less than 0.5 µg/mL, the MIC (Pseudomonas aeruginosa [15]) was greater than 64 µg/mL and the MIC (Pseudomonas aeruginosa [16]) was 32 µg/mL (≈ 68.4 µM). It also gave an MIC (Pseudomonas aeruginosa [17]) greater than 64 µg/mL, an MIC (Pseudomonas aeruginosa [18]) greater than 64 µg/mL and an MIC (Pseudomonas aeruginosa [19]) of 8 µg/mL (≈ 17.1 µM). For the same compound, the MIC (Pseudomonas aeruginosa [20]) was greater than 64 µg/mL, the MIC (Pseudomonas aeruginosa [21]) was 0.5 µg/mL (≈ 1.07 µM) and the MIC (Pseudomonas aeruginosa [22]) was 1 µg/mL (≈ 2.14 µM). It also gave an MIC (Pseudomonas aeruginosa [23]) greater than 64 µg/mL, an MIC (Pseudomonas aeruginosa [24]) of 2 µg/mL (≈ 4.28 µM) and an MIC (Pseudomonas aeruginosa [25]) of 1 µg/mL (≈ 2.14 µM). The MIC (Pseudomonas aeruginosa [26]) was 1 µg/mL (≈ 2.14 µM), the MIC (Pseudomonas aeruginosa [27]) was 4 µg/mL (≈ 8.56 µM) and the MIC (Pseudomonas aeruginosa [28]) was 2 µg/mL (≈ 4.28 µM). The MIC (Pseudomonas aeruginosa [29]) was 2 µg/mL (≈ 4.28 µM), the MIC (Pseudomonas aeruginosa [30]) was 1 µg/mL (≈ 2.14 µM) and the MIC (Pseudomonas aeruginosa [31]) was 1 µg/mL (≈ 2.14 µM). It also gave an MIC (Pseudomonas aeruginosa [32]) of 1 µg/mL (≈ 2.14 µM), an MIC (Escherichia coli [33]) of 0.5 µg/mL (≈ 1.07 µM) and a survival at 50 mg/kg (Pseudomonas aeruginosa [34]) of 20%. The survival at 75 mg/kg (Pseudomonas aeruginosa [35]) was 0%, the Activity (Pseudomonas aeruginosa [36]) was “Dose-dependent effect” and the IC50 [37] was 6.2 nM. For the same compound, the Ratio (Pseudomonas aeruginosa [38]) was 512.
COLISTIN gave an MIC (Pseudomonas aeruginosa [1]) of 1 µg/mL, an MIC (Pseudomonas aeruginosa [13]) of 2 µg/mL and an MIC (Pseudomonas aeruginosa [14]) of 1 µg/mL. It also gave an MIC (Pseudomonas aeruginosa [15]) of 1 µg/mL, an MIC (Pseudomonas aeruginosa [16]) of 1 µg/mL and an MIC (Pseudomonas aeruginosa [17]) of 2 µg/mL. It also gave an MIC (Pseudomonas aeruginosa [18]) of 1 µg/mL, an MIC (Pseudomonas aeruginosa [19]) of 4 µg/mL and an MIC (Pseudomonas aeruginosa [20]) of 1020 µg/mL. It also gave an MIC (Pseudomonas aeruginosa [21]) of 1 µg/mL, an MIC (Pseudomonas aeruginosa [22]) of 1 µg/mL and an MIC (Pseudomonas aeruginosa [23]) of 0.5 µg/mL. It also gave an MIC (Pseudomonas aeruginosa [24]) of 1 µg/mL, an MIC (Pseudomonas aeruginosa [25]) of 1 µg/mL and an MIC (Pseudomonas aeruginosa [26]) of 1 µg/mL. It also gave an MIC (Pseudomonas aeruginosa [27]) of 1 µg/mL, an MIC (Pseudomonas aeruginosa [28]) of 1 µg/mL and an MIC (Pseudomonas aeruginosa [29]) of 2 µg/mL. For the same compound, the MIC (Pseudomonas aeruginosa [30]) was 1 µg/mL, the MIC (Pseudomonas aeruginosa [31]) was 2 µg/mL and the MIC (Pseudomonas aeruginosa [32]) was 1 µg/mL. The Activity (Pseudomonas aeruginosa [36]) was “Dose-dependent effect”.
